Common to all, as to type: cell-based
Assay [1] relates to Candida albicans (MTCC 227). The experiment in a line: microbe, parasite or virus in culture. Conditions: for diameter of the inhibition zone, C. albicans: 0.1 mL of 50 mg mL^-1 in DMSO per 8 mm well, 18-24 h, NA = no activity.
Assay [2] has as its system methicillin resistant Staphylococcus aureus (MRSA). Nature of the assay: microbe, parasite or virus in culture. Conditions: for diameter of the inhibition zone, MRSA: 0.1 mL of 50 mg mL^-1 in DMSO per 8 mm well, 18-24 h, NA = no activity.
Assay [3] deals with Staphylococcus aureus (MTCC 740). Conditions: 0.1 mL of 50 mg mL^-1 in DMSO per 8 mm well, 18-24 h; NA = no activity.
The test system of assay [4] is Staphylococcus epidermidis (MTCC 435). Conditions: 0.1 mL of 50 mg mL^-1 in DMSO per 8 mm well, 18-24 h; NA = no activity.
Assay [5] has as its system Enterococcus faecalis (MTCC 439). Nature of the assay: microbe, parasite or virus in culture.
Assay [6] concerns Shigella flexneri (MTCC 1457). The experiment in a line: microbe, parasite or virus in culture.
Assay [7] relates to methicillin resistant Staphylococcus aureus (MRSA). Nature of the assay: Minimum inhibitory concentration, agar dilution method. Particulars: 24 h, read-out: Minimum inhibitory concentration, MRSA. The procedure, abridged:
(§1)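 Bacteria were grown from a loopful in broth at 37 °C for 4 h and adjusted to McFarland turbidity, about (1 to 2) × 10^8 CFU per mL. Test compound in DMSO was mixed into Muller Hinton agar over 0.001–2 mg mL−1. Plates were swab-inoculated with 0.1 mL culture and held at 37 °C for 24 h. MIC was the lowest concentration preventing visible growth, with DMSO as control.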
A general note: In agar dilution the substance is mixed into plates at graded concentrations.

The test system of assay [8] is Staphylococcus aureus (MTCC 740). Nature of the assay: Minimum inhibitory concentration, agar dilution method. Particulars: MTCC740, 24 h, read-out: Minimum inhibitory concentration, S. Aureus.
The test system of assay [9] is Staphylococcus epidermidis (MTCC 435). Described as above. Conditions: MTCC435, 24 h, read-out: Minimum inhibitory concentration, S. epidermidis.
Assay [10] concerns Enterococcus faecalis (MTCC 439). Described as above. Particulars: MTCC439, 24 h, read-out: Minimum inhibitory concentration, E. faecalis.
The test system of assay [11] is Shigella flexneri (MTCC 1457). Nature of the assay: Minimum inhibitory concentration, agar dilution method. The method, boiled down: as §1
Assay [12] deals with human osteosarcoma cell line MG63. Nature of the assay: Antitumor MTT assay. In general terms: Tetrazolium dyes change colour on reduction, which living cells bring about.
In assay [13] the test system is Candida albicans (MTCC 227). Nature of the assay: Minimum inhibitory concentration, agar dilution method. Conditions: Muller Hinton agar, 25 °C, 24 h.
[14] abbreviates: 0.1 mL of 50 mg mL^-1 in DMSO per 8 mm well, 18-24 h, NA = no activity.

In brackets after ≈: the same amount, converted by molar mass. Marks after values point to notes of the source that are not given here.

By zone of inhibition is commonly meant the extent of the growth-free halo in a diffusion test. As usually defined, the IC50 is the concentration that gives 50% inhibition. The low end stands for higher potency, the high end for lower potency.

For the compound `C[C@@H]1[C@H](O)[C@@H](C)/C=C/C=C/C=C/C=C/C=C/C=C/C=C/[C@H](O[C@@H]2O[C@H](C)[C@@H](O)[C@H](N)[C@@H]2O)C[C@@H]2O[C@](O)(C[C@@H](O)C[C@@H](O)[C@H](O)CC[C@@H](O)C[C@@H](O)CC(=O)O[C@H]1C)C[C@H](O)[C@H]2C(=O)O` [Amphotericin B], the “diameter of the inhibition zone, C. albicans” value in assay [1] was 34 ^d mm. Moreover, in [1] (Candida albicans, MTCC227, read-out: diameter of the inhibition zone, C. albicans), the zone of inhibition at 50 µg/mL was 34 mm.
In the case of `S=c1[nH]c2ccccc2[nH]1` [BzimSH, benz-imidazoline-2-thione], the “diameter of the inhibition zone, C. albicans” value in [1] came out at 13 mm.
Consider `CNC(C)C1CCC(N)C(OC2C(N)CC(N)C(OC3OCC(C)(O)C(NC)C3O)C2O)O1` (stereo not drawn) [Gentamicin, reference compound], for which the “diameter of the inhibition zone, MRSA” value in assay [2] is listed as 33 ^d mm. Besides, the zone of inhibition at 50 µg/mL in assay [2] (Staphylococcus aureus, MRSA, read-out: diameter of the inhibition zone, MRSA) is 33 mm; in assay [5] (Enterococcus faecalis, MTCC439, read-out: diameter of the inhibition zone, E. faecalis), 27 mm; in assay [6] (Shigella flexneri, MTCC1457, read-out: diameter of the inhibition zone, S. flexneri) it was 34.5 mm. The “diameter of the inhibition zone, S. aureus” value in assay [3] is recorded as 26 ^d mm. Besides, the “diameter of the inhibition zone, S. epidermidis” value in [4] was 25 ^d mm. The “diameter of the inhibition zone, E. faecalis” value in assay [5] (setting [14]) is listed as 27 ^d mm. In [6] (setting [14]), the “diameter of the inhibition zone, S. flexneri” value is 34.5 ^d mm. In addition, the MIC in [7] was determined as 10 µg/mL (≈ 20.9 µM); in [8], 0.5 µg/mL (≈ 1.05 µM); in [9], 30 µg/mL (≈ 62.8 µM); in [10] it was 30 µg/mL (≈ 62.8 µM); in assay [11] (Shigella flexneri, MTCC1457, 24 h, read-out: Minimum inhibitory concentration, S. flexneri, Muller Hinton agar, 37 °C, 24 h), 7 µg/mL (≈ 14.7 µM). Besides, in [11] (Muller Hinton agar, 37 °C, 24 h), the “Minimum inhibitory concentration, S. flexneri” value worked out at 5 µg/mL (≈ 10.5 µM).
`c1ccc(P(c2ccccc2)c2ccccc2)cc1` [PPh3, triphenylphosphine, reference compound]: the half-inhibitory concentration (IC50) in [12] (Homo sapiens, MG-63, 24 h) is over 100 µM.
Consider `S=c1cccc[nH]1` [PySH, pyridine-2-thione, reference compound], for which, in assay [12] (Homo sapiens, MG-63, 24 h), half-maximal inhibition (IC50) was put at 29.7 µM. That is a double-digit micromolar value.
For the compound `O=c1cc[nH]c(=S)[nH]1` [tucH2, 2-thiouracil, reference compound], the “diameter of the inhibition zone, S. epidermidis” value in assay [4] is “inactive”. In [12] (Homo sapiens, MG-63, 24 h), this compound displayed an IC50 of 44.3 µM.
In the case of “[Ag2(purSH2)2(dppm)2](NO3)2·2H2O [Complex 5]”, the “diameter of the inhibition zone, S. aureus” value in assay [3] was 12 mm. The “diameter of the inhibition zone, S. epidermidis” value in [4] worked out at 12 mm. Moreover, the “diameter of the inhibition zone, C. albicans” value in assay [1] was 17 mm. Also, the “Minimum inhibitory concentration, C. albicans” value in assay [13] came to 50 µg/mL. The IC50 in assay [12] (MG63 cells, 24 h exposure, MTT, 570 nm) was 7.62 µM.
With “purine-6-thione [purSH2, reference compound]”, in assay [2], the “diameter of the inhibition zone, MRSA” value is 18 mm. Moreover, the “diameter of the inhibition zone, S. aureus” value in assay [3] amounted to 13 mm. Also, the “diameter of the inhibition zone, S. epidermidis” value in assay [4] is “inactive”. In [1], the “diameter of the inhibition zone, C. albicans” value was “inactive”.

The values above are taken from article PMC9066168 (RSC Advances, 2019).
